Measured values: ChEMBL document CHEMBL1148454, “[1-(3,5-difluoro-4-hydroxyphenyl)-1H-pyrrol-3-yl]phenylmethanone as a bioisostere of a carboxylic acid aldose reductase inhibitor” (J Med Chem, 2004)
pIC50: −log10 of the molar value.

Key:
[1] = target: Aldo-keto reductase family 1 member B1 (Rattus norvegicus, UniProt P07943); assay: In vitro inhibitory activity of compound against rat lens aldose reductase
[2] = target: Aldo-keto reductase family 1 member B1 (Rattus norvegicus) (UniProt P07943); assay: In vitro percentage inhibition of rat lens aldose reductase at 10E-5 M concentration
Summary of the method: (§1)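 Rat lens (Fischer-344, both sexes) aldose reductase, assayed by spectrophotometric monitoring of NADPH oxidation. Compounds dissolved in 0.2 M NaHCO3. Inhibition at a single concentration, triplicate determinations.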

[3] = target: Aldo-keto reductase family 1 member B1 (Rattus norvegicus) (UniProt P07943); assay: In vitro percentage inhibition of rat lens aldose reductase at 10E-6 M concentration; summary of the method: as §1
[4] = target: Aldo-keto reductase family 1 member B1 (Rattus norvegicus) (UniProt P07943); assay: In vitro percentage inhibition of rat lens aldose reductase at 10E-7 M concentration; summary of the method: as §1
[5] = In vitro percentage inhibition of formation of DNPH-reactive carbonyl groups in BSA exposed to fructose at 1 mM concentration; assay type: functional
Summary of the method: (§2)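 Bovine serum albumin (fraction V, essentially fatty acid free) incubated with fructose for 28 days. Compounds given as potassium salts in water; trolox as reference.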

[6] = In vitro percentage inhibition of formation of DNPH-reactive carbonyl groups in BSA exposed to fructose at […] concentration; assay type: functional
[7] = In vitro percentage inhibition of formation of DNPH-reactive carbonyl groups in BSA exposed to fructose at 5 mM concentration; assay type: functional; summary of the method: as §2
[8] = In vitro percentage inhibition of glycation-induced fluorescence changes of BSA at 1 mM concentration; assay type: functional; summary of the method: as §2
[9] = In vitro percentage inhibition of glycation-induced fluorescence changes of BSA at […] concentration; assay type: functional
[10] = In vitro percentage inhibition of glycation-induced fluorescence changes of BSA at 5 mM concentration; assay type: functional; summary of the method: as §2

Question: With `O=C(c1ccccc1)c1ccn(-c2cc(F)c(O)c(F)c2)c1` as the compound, how does the pIC50 [1] read?
Answer: Its pIC50 is 6.40.

Question: And the inhibition [2]?
Answer: Its inhibition is 88%.

Question: What about the inhibition [3] of the same compound?
Answer: The inhibition was 68%.

Question: And the inhibition [4]?
Answer: The inhibition was 29%.

Question: What about the inhibition [5] of the same compound?
Answer: Its inhibition is 48%.

Question: What about the inhibition [6] of the same compound?
Answer: The inhibition was 55%.

Question: And the inhibition [7]?
Answer: Its inhibition is 61%.

Question: What about the inhibition [8] of the same compound?
Answer: The inhibition was 64%.

Question: And the inhibition [9]?
Answer: The inhibition was 68%.

Question: And the inhibition [10]?
Answer: The inhibition was 74%.

Question: With `Oc1c(F)cc(-n2cccc2)cc1F` as the compound, how does the pIC50 [1] read?
Answer: The pIC50 was 4.63.

Question: And the inhibition [2]?
Answer: The inhibition was 24%.

Question: And the inhibition [3]?
Answer: The inhibition was 13%.

Question: What does the source list for `O=C(O)Cn1ccc(C(=O)c2ccccc2)c1`?
Answer: pIC50 [1]: 5.71; inhibition [2]: 78%; inhibition [3]: 37%; inhibition [5]: 28%; inhibition [6]: 51%; inhibition [7]: 67%; inhibition [8]: 48%; inhibition [9]: 67%; inhibition [10]: 81%

Question: Which results are given for `Cc1c(C)c2c(c(C)c1O)CCC(C)(C(=O)O)O2` (centres undefined)?
Answer: inhibition [5]: 36%; inhibition [8]: 59%
